ChEMBL document CHEMBL1212768, “Screening and quantification of the expression of antibiotic resistance genes in Acinetobacter baumannii with a microarray” (2010)
Values after ≈ are worked out from the molar mass of the structure shown.

What was measured:
Assay type in all cases: functional
Acinetobacter baumannii [1] = test: Antibacterial activity against Acinetobacter baumannii BM4587 by antimicrobial susceptibility assay
Procedure, shortened: (§1)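 MICs measured by Etest on Mueller-Hinton agar. Disk diffusion on the same medium was used for susceptibility screening. Strains were grown at 37°C in brain heart infusion broth or agar. Mutants were picked from antibiotic gradient plates, taking colonies growing above the normal MIC. Those resistant to several drug classes by diffusion were kept.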

Acinetobacter baumannii [2] = test: Antibacterial activity against Acinetobacter baumannii BM4454 by antimicrobial susceptibility assay; procedure, shortened: as §1
Acinetobacter baumannii [3] = test: Antibacterial activity against multidrug-resistant Acinetobacter baumannii BM4665 by antimicrobial susceptibility assay; procedure, shortened: as §1
Acinetobacter baumannii [4] = test: Antibacterial activity against multidrug-resistant Acinetobacter baumannii BM4666 by antimicrobial susceptibility assay; procedure, shortened: as §1
Acinetobacter baumannii [5] = test: Antibacterial activity against Acinetobacter baumannii BM4467 by antimicrobial susceptibility assay; procedure, shortened: as §1
Acinetobacter baumannii [6] = test: Antibacterial activity against multidrug-resistant Acinetobacter baumannii BM4668 by antimicrobial susceptibility assay; procedure, shortened: as §1
Acinetobacter baumannii [7] = test: Antibacterial activity against Acinetobacter baumannii CIP70-10 by antimicrobial susceptibility assay; procedure, shortened: as §1
Acinetobacter baumannii [8] = test: Antibacterial activity against multidrug-resistant Acinetobacter baumannii AYE by antimicrobial susceptibility assay; procedure, shortened: as §1
Acinetobacter baumannii [9] = test: Antibacterial activity against multidrug-resistant Acinetobacter baumannii BM4675 by antimicrobial susceptibility assay; procedure, shortened: as §1
Acinetobacter baumannii [10] = test: Antibacterial activity against multidrug-resistant Acinetobacter baumannii BM4676 by antimicrobial susceptibility assay; procedure, shortened: as §1

| Molecule | MIC (Acinetobacter baumannii [1]) [µg/mL] | MIC (Acinetobacter baumannii [2]) [µg/mL] | MIC (Acinetobacter baumannii [3]) [µg/mL] | MIC (Acinetobacter baumannii [4]) [µg/mL] | MIC (Acinetobacter baumannii [5]) [µg/mL] | MIC (Acinetobacter baumannii [6]) [µg/mL] | MIC (Acinetobacter baumannii [7]) [µg/mL] | MIC (Acinetobacter baumannii [8]) [µg/mL] | MIC (Acinetobacter baumannii [9]) [µg/mL] | MIC (Acinetobacter baumannii [10]) [µg/mL] |
| --- | --- | --- | --- | --- | --- | --- | --- | --- | --- | --- |
| CO[C@H]1/C=C/O[C@@]2(C)Oc3c(C)c(O)c4c(O)c(c(/C=N/N5CCN(C)CC5)c(O)c4c3C2=O)NC(=O)/C(C)=C\C=C\[C@H](C)[C@H](O)[C@@H](C)[C@@H](O)[C@@H](C)[C@H](OC(C)=O)[C@@H]1C [RIFAMPIN] | 1.5 (≈ 1.82 µM) | 2 (≈ 2.43 µM) | 1.5 (≈ 1.82 µM) | 3 (≈ 3.65 µM) | 2 (≈ 2.43 µM) | 3 (≈ 3.65 µM) | 4 (≈ 4.86 µM) | 16 (≈ 19.4 µM) | > 32 | 2 (≈ 2.43 µM) |
| CO/N=C(\C(=O)N[C@@H]1C(=O)N2C(C(=O)O)=C(COC(C)=O)CS[C@H]12)c1csc(N)n1 [CEFOTAXIME] | 3 (≈ 6.59 µM) | 4 (≈ 8.78 µM) | 4 (≈ 8.78 µM) | 6 (≈ 13.2 µM) | 4 (≈ 8.78 µM) | 8 (≈ 17.6 µM) | 12 (≈ 26.3 µM) | > 256 | > 256 | 32 (≈ 70.3 µM) |
| C[C@H]1[C@H](NC(=O)/C(=N\OC(C)(C)C(=O)O)c2csc(N)n2)C(=O)N1S(=O)(=O)O [AZTREONAM] | 12 (≈ 27.6 µM) | 16 (≈ 36.7 µM) | 6 (≈ 13.8 µM) | 32 (≈ 73.5 µM) | 32 (≈ 73.5 µM) | 48 (≈ 110 µM) | 48 (≈ 110 µM) | > 256 | 32 (≈ 73.5 µM) | 32 (≈ 73.5 µM) |
| NCC[C@H](O)C(=O)N[C@@H]1C[C@H](N)[C@@H](O[C@H]2O[C@H](CN)[C@@H](O)[C@H](O)[C@H]2O)[C@H](O)[C@H]1O[C@H]1O[C@H](CO)[C@@H](O)[C@H](N)[C@H]1O [AMIKACIN] | 4 (≈ 6.83 µM) | 8 (≈ 13.7 µM) | 64 (≈ 109 µM) | 6 (≈ 10.2 µM) | 4 (≈ 6.83 µM) | 8 (≈ 13.7 µM) | 6 (≈ 10.2 µM) | 96 (≈ 164 µM) | 96 (≈ 164 µM) | > 256 |
| O=C(N[C@H](CO)[C@H](O)c1ccc([N+](=O)[O-])cc1)C(Cl)Cl [CHLORAMPHENICOL] | 96 (≈ 297 µM) | > 256 | > 256 | > 256 | 96 (≈ 297 µM) | > 256 | 48 (≈ 149 µM) | > 256 | > 256 | 128 (≈ 396 µM) |
| CCn1cc(C(=O)O)c(=O)c2cc(F)c(N3CCNCC3)cc21 [NORFLOXACIN] | 1.5 (≈ 4.7 µM) | > 256 | 12 (≈ 37.6 µM) | 4 (≈ 12.5 µM) | 1.5 (≈ 4.7 µM) | 4 (≈ 12.5 µM) | 2 (≈ 6.26 µM) | > 256 | > 256 | 192 (≈ 601 µM) |
| CCN[C@@H]1C[C@H](N)[C@@H](O[C@H]2OC(CN)=CC[C@H]2N)[C@H](O)[C@H]1O[C@H]1OC[C@](C)(O)[C@H](NC)[C@H]1O [NETILMICIN] | 1.5 (≈ 3.15 µM) | 16 (≈ 33.6 µM) | 64 (≈ 135 µM) | 1.5 (≈ 3.15 µM) | 2 (≈ 4.21 µM) | 2 (≈ 4.21 µM) | 2 (≈ 4.21 µM) | 48 (≈ 101 µM) | 32 (≈ 67.3 µM) | 12 (≈ 25.2 µM) |
| CO/N=C(\C(=O)N[C@@H]1C(=O)N2C(C(=O)[O-])=C(C[N+]3(C)CCCC3)CS[C@H]12)c1csc(N)n1 [CEFEPIME] | 0.75 (≈ 1.56 µM) | 3 (≈ 6.24 µM) | 8 (≈ 16.6 µM) | 2 (≈ 4.16 µM) | 1.5 (≈ 3.12 µM) | 3 (≈ 6.24 µM) | 1.5 (≈ 3.12 µM) | > 256 | 8 (≈ 16.6 µM) | 32 (≈ 66.6 µM) |
| GENTAMICIN | 1 | 6 | 12 | 1.5 | 1.5 | 1.5 | 1.5 | > 256 | 24 | > 256 |
